From ChEMBL document CHEMBL1132160, “Structure-antiviral activity relationship in the series of pyrimidine and purine N-[2-(2-phosphonomethoxy)ethyl] nucleotide analogues. 1. Derivatives substituted at the carbon atoms of the base” (J Med Chem, 1999)
≈ marks a conversion by molar mass, not a printed value.

What was measured:
[1] = Inhibitory activity against murine sarcoma virus induced transformation of murine C3H/3T3 embryo fibroblasts; assay type: functional, Mus musculus
Procedure, shortened: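 Murine C3H/3T3 embryo fibroblasts were seeded at 5 × 10⁵ cells/mL. After 24 h they were infected with 80 focus-forming units of MSV for 90–120 min at 37 °C. The medium was then replaced with fresh medium containing various compound concentrations, and transformation was examined microscopically after 6 days.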

Human alphaherpesvirus 1 [2] = experiment: Inhibitory activity against herpes simplex virus type 1 (HSV-1) F strain; assay type: functional, organism-based
Procedure, shortened: (§1)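 Confluent E6SM cell cultures were inoculated with 100 CCID50 of virus and allowed 1 h for adsorption. Residual virus was then removed, and the cells were incubated with test compound at 400, 200, 100, ... μg/mL. Viral cytopathicity was scored once it reached completion in untreated infected controls.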

Human alphaherpesvirus 1 [3] = experiment: Inhibitory activity against herpes simplex virus type 1 (HSV-1) KOS strain.; assay type: functional, organism-based; procedure, shortened: as §1
Human alphaherpesvirus 1 [4] = experiment: Iactivity against herpes simplex virus type 1 (HSV-1) McIntyre strain.; assay type: functional, organism-based; procedure, shortened: as §1
E6SM [5] = experiment: Compound was evaluated for inhibitory activity against herpes simplex virus type 1 thymidine kinase (HSV-1 TK-) B2006 strain; NA=not active; assay type: functional, cell-based, Homo sapiens; procedure, shortened: as §1
Human alphaherpesvirus 2 [6] = experiment: Inhibitory activity against herpes simplex virus type 2 (HSV-2) 196 strain.; assay type: functional, organism-based; procedure, shortened: as §1
Human alphaherpesvirus 2 [7] = experiment: Inhibitory activity against herpes simplex virus type 2 (HSV-2) G strain.; assay type: functional, organism-based; procedure, shortened: as §1
E6SM [8] = experiment: Inhibitory activity against herpes simplex virus type 2 (HSV-2) Lyons strain.; assay type: functional, cell-based, Homo sapiens; procedure, shortened: as §1
Vaccinia virus [9] = experiment: Inhibitory activity against vaccinia virus (VV).; assay type: functional, organism-based, Orthopoxvirus vaccinia
Procedure, shortened: (§2)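 Confluent E6SM cell cultures were inoculated with 100 CCID50 of virus and left for 1 h adsorption, then residual virus was removed. Cultures were incubated with test compound at serial concentrations (400, 200, 100, ... μg/mL). Virus-induced cytopathicity was scored once it reached completion in untreated infected control cultures.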

Cytomegalovirus [10] = experiment: Inhibitory activity against cytomegalovirus (CMV) AD 169 strain; assay type: functional, organism-based; conditions: Human betaherpesvirus 5
Procedure, shortened: (§3)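 HEL cell cultures, grown to confluence, received 100 CCID50 of virus. After 1 h adsorption, the inoculum was removed and the cultures were incubated with serial concentrations of compound (400, 200, 100, ... μg/mL).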

Cytomegalovirus [11] = experiment: Inhibitory activity against cytomegalovirus (CMV) Davis strain; assay type: functional, organism-based; conditions: Human betaherpesvirus 5; procedure, shortened: as §3
[12] = tested on: Human immunodeficiency virus 1; experiment: Inhibitory activity of compound against human immunodeficiency virus type 1 (HIV-1) induced cytopathogenicity in MT-4 cells; assay type: functional, organism-based; conditions: Human immunodeficiency virus 1, MT4
Procedure, shortened: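 Human MT-4 cells (~4 × 10⁵ cells/mL) were infected with 100 CCID50 of HIV-1 (IIIB)/mL and seeded into wells containing compound dilutions. After 5 days at 37 °C, viable cells were counted by trypan blue exclusion in a blood cell counting chamber.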

Human alphaherpesvirus 1 [13] = experiment: Inhibitory activity against herpes simplex virus type 1 thymidine kinase (HSV-1 TK-) VMW 1837 strain.
[14] = tested on: Human immunodeficiency virus 1; experiment: Inhibition of human immunodeficiency virus type 1 (HIV-1) induced cytopathogenicity in CEM cells; assay type: functional, organism-based; conditions: Human immunodeficiency virus 1, CCRF-CEM
Procedure, shortened: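 CEM cells (~3 × 10⁵ cells/mL) were infected with 100 CCID50 of HIV-1 (IIIB)/mL and plated with dilutions of compound. After 4 days at 37 °C, giant cell formation was assessed microscopically.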

[15] = tested on: Human immunodeficiency virus 2; experiment: Inhibition of human immunodeficiency virus type 2 (HIV-2) induced cytopathogenicity in CEM cells; assay type: functional, organism-based; conditions: Human immunodeficiency virus 2, CCRF-CEM
Human alphaherpesvirus 1 [16] = experiment: Inhibitory activity against herpes simplex virus type 1 (HSV-1) KOS strain; assay type: functional, organism-based; procedure, shortened: as §1
Vaccinia virus [17] = experiment: Inhibitory activity against vaccinia virus (VV); assay type: functional, organism-based; conditions: Orthopoxvirus vaccinia; procedure, shortened: as §2
[18] = tested on: Human immunodeficiency virus 2; experiment: Inhibitory activity against human immunodeficiency virus type 2 (HIV-2) induced cytopathogenicity in MT-4 cells; assay type: functional, organism-based; conditions: Human immunodeficiency virus 2, MT4
Human alphaherpesvirus 2 [19] = experiment: Inhibitory activity against herpes simplex virus type 2 (HSV-2) G strain; assay type: functional, organism-based; procedure, shortened: as §1
Human alphaherpesvirus 1 [20] = experiment: Inhibition of herpes simplex virus type 1 (HSV-1) F strain; assay type: functional, organism-based; procedure, shortened: as §1
Human alphaherpesvirus 1 [21] = experiment: Inhibitory activity against herpes simplex virus type 1 (HSV-1) McIntyre strain; assay type: functional, organism-based; procedure, shortened: as §1
[22] = Inhibitory activity against herpes simplex virus type 2 (HSV-2) 196 strain; assay type: functional; procedure, shortened: as §1
Human alphaherpesvirus 2 [23] = experiment: Inhibitory activity against herpes simplex virus type 2 (HSV-2) Lyons strain; assay type: functional, organism-based; procedure, shortened: as §1
HEL = experiment: Compound was evaluated for inhibitory activity against varicella zoster virus thymidine kinase (VZV TK-) 07/1 strain; NA=not active; assay type: functional, cell-based, Homo sapiens

| Structure (SMILES) | EC50 [1] [µg/mL] | EC50 (Vaccinia virus [9]) | EC50 (Cytomegalovirus [10]) [µg/mL] | EC50 (Cytomegalovirus [11]) [µg/mL] | EC50 [12] [µg/mL] | EC50 [14] [µg/mL] | EC50 [15] [µg/mL] | EC50 (Human alphaherpesvirus 1 [16]) [µg/mL] | EC50 (Vaccinia virus [17]) [µg/mL] | EC50 [18] [µg/mL] | EC50 (Human alphaherpesvirus 2 [19]) [µg/mL] | EC50 (Human alphaherpesvirus 1 [20]) [µg/mL] | EC50 (Human alphaherpesvirus 1 [21]) [µg/mL] | EC50 [22] [µg/mL] | EC50 (Human alphaherpesvirus 2 [23]) [µg/mL] | further results |
| --- | --- | --- | --- | --- | --- | --- | --- | --- | --- | --- | --- | --- | --- | --- | --- | --- |
| Nc1nccc2c1ncn2CCOCP(=O)(O)O | > 100 | Not Active | 70 (≈ 257 µM) | 400 (≈ 1470 µM) | > 200 | – | – | – | – | – | – | – | – | – | – | EC50 (Human alphaherpesvirus 1 [2]): Not Active; EC50 (Human alphaherpesvirus 1 [3]): Not Active; EC50 (Human alphaherpesvirus 1 [4]): Not Active; EC50 (E6SM [5]): Not Active; EC50 (Human alphaherpesvirus 2 [6]): Not Active; EC50 (Human alphaherpesvirus 2 [7]): Not Active; EC50 (E6SM [8]): Not Active; EC50 (Human alphaherpesvirus 1 [13]): Not Active |
| Nc1nc(S)c2c(ncn2CCOCP(=O)(O)O)n1 | 31 (≈ 102 µM) | – | > 50 | > 50 | > 100 | > 100 | > 100 | > 100 | > 100 | > 100 | > 100 | – | – | – | – | – |
| Nc1nc(O)c2c(ncn2CCOCP(=O)(O)O)n1 | 96 (≈ 332 µM) | – | > 50 | > 50 | – | > 100 | > 100 | 300 (≈ 1040 µM) | > 400 | – | 300 (≈ 1040 µM) | 200 (≈ 692 µM) | 150 (≈ 519 µM) | 200 (≈ 692 µM) | > 400 | EC50 (HEL): Not Active |
| CC(C)CCCCCOP(=O)(O)COCCn1cnc2c(O)nc(N)nc21 | – | – | > 50 | > 50 | > 100 | – | – | 240 (≈ 598 µM) | – | > 100 | 240 (≈ 598 µM) | 240 (≈ 598 µM) | 240 (≈ 598 µM) | 240 (≈ 598 µM) | 240 (≈ 598 µM) | – |
| Nc1cc2c(ncn2CCOCP(=O)(O)O)c(N)n1 | 144 (≈ 501 µM) | – | > 50 | > 50 | 51 (≈ 178 µM) | 30 (≈ 104 µM) | 16 (≈ 55.7 µM) | 150 (≈ 522 µM) | 150 (≈ 522 µM) | 78.5 (≈ 273 µM) | 70 (≈ 244 µM) | 70 (≈ 244 µM) | 100 (≈ 348 µM) | 100 (≈ 348 µM) | 70 (≈ 244 µM) | – |
| Nc1ncc2ncn(CCOCP(=O)(O)O)c2n1 | 0.1 (≈ 0.366 µM) | Not Active | > 100 | > 100 | 40.9 (≈ 150 µM) | – | – | 70 (≈ 256 µM) | – | 50 (≈ 183 µM) | 400 (≈ 1460 µM) | 20 (≈ 73.2 µM) | 20 (≈ 73.2 µM) | 150 (≈ 549 µM) | 70 (≈ 256 µM) | – |
| Nc1ncnc2c1ccn2CCOCP(=O)(O)O | 4.1 (≈ 15.1 µM) | – | > 50 | > 50 | 7.56 (≈ 27.8 µM) | 4 (≈ 14.7 µM) | 2.5 (≈ 9.18 µM) | 200 (≈ 735 µM) | 150 (≈ 551 µM) | 8.27 (≈ 30.4 µM) | 70 (≈ 257 µM) | 150 (≈ 551 µM) | 100 (≈ 367 µM) | 200 (≈ 735 µM) | 100 (≈ 367 µM) | EC50 (HEL): Not Active |
| Nc1nccc(OCCOCP(=O)(O)O)n1 | 2.33 (≈ 9.35 µM) | Not Active | > 100 | > 100 | > 100 | – | – | > 200 | – | > 100 | > 200 | > 200 | 300 (≈ 1200 µM) | > 200 | 300 (≈ 1200 µM) | – |
| Nc1nc(Cl)nc2c1ncn2CCOCP(=O)(O)O | 18.2 (≈ 59.2 µM) | – | 88 (≈ 286 µM) | 85 (≈ 276 µM) | > 100 | – | – | – | > 40 | > 100 | – | – | – | – | – | EC50 (Human alphaherpesvirus 1 [2]): Not Active; EC50 (Human alphaherpesvirus 1 [3]): Not Active; EC50 (Human alphaherpesvirus 1 [4]): Not Active; EC50 (Human alphaherpesvirus 2 [6]): Not Active; EC50 (Human alphaherpesvirus 2 [7]): Not Active; EC50 (E6SM [8]): Not Active; EC50 (Human alphaherpesvirus 1 [13]): Not Active |
| Nc1nc2c(ncn2CCOCP(=O)(O)O)c(=O)[nH]1 [GS-438] | 0.0006 (≈ 0.00207 µM) | – | – | – | > 0.2 | – | 0.03 (≈ 0.104 µM) | – | – | > 0.2 | – | – | – | – | – | – |
